# Fewer inactive variants are shown than the library holds.
# B1: tRNA (parent)
# chain: GUUCCGUUGGCGUAAUGGUAACGCGUCUCCCUCCUAAGGAGAAGACUGCGGGUUCGAGUCCCGUACGGAACG
# Variants of: B1
# Assay: yeast fitness relative to wild type (ratio to wild type); higher = fitter; tRNA-Arg(CCU), competitive growth, 37 C, YPD
# Procedure, shortened: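 Variants of the tRNA-Arg(CCU) gene, chemically synthesised with a 3% per-site mutation rate at 69 sites, were placed at the native genomic locus in Saccharomyces cerevisiae. The pooled strains were competed in YPD at 37°C for 24 hours in six parallel replicates. Gene amplicons from the start population and from each end population were read by 100-nucleotide paired-end sequencing. Darwinian fitness relative to wild type came from changes in genotype frequencies; genotypes needed ≥ 100 starting reads, and estimates < 0.5 were set to 0.5.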
row,Variant,yeast fitness
1,GUUCCGUUGGCGUAAUGGUAACGCGUCUCCCUCCUAAGCAGAAGACUCCGGGUUCGAGUCCCGUACGGCACG [G39C G48C A69C],0.57
2,GUUCCGUUGGCGUAAUGGUAACGCGUCUCCCUCCUAAGCAGAAGACUCCGGGUUCGAGUCCCCUAGGGAACG [G39C G48C G63C C66G],≤ 0.5
3,GUUCCGUUGGCGUAAUGGUAACGCGUCUCCCUCCUAAGCAGAAGACUGCGCGUUCGAGUCCCGUACGGAACG [G39C G51C],0.568
4,GUUCCGUUGGCGUAAUGGUAACGCGUCUCCCUCCUAAGCAGAAGACUGCGGAUUCGAGUCCCGUACGGAACG [G39C G52A],0.76
5,GUUCCGUUGGCGUAAUGGUAACGCGUCUCCCUCCUAAGCAGAAGACUGCGGGUUCCAGUCCCGUACGGAACG [G39C G56C],0.553
6,GUUCCGUUGGCGUAAUGGUAACGCGUCUCCCUCCUAAGCAGAAGACUGCGGGUUCGAAUCCCGUACGGAACG [G39C G58A],0.876
7,GUUCCGUUGGCGUAAUGGUAACGCGUCUCCCUCCUAAGCAGAAGACCGCGGGUUCGCGUCACGCACGGAACG [G39C U47C A57C C61A U64C],≤ 0.5
8,GUUCCGUUGGCGUAAUGGUAACGCGUCUCCCUCCUAAGCAGAAGACUGCGGGCUCGAGUCCCGUACGGAACG [G39C U53C],0.747
9,GUUCCGUUGGCGUAAUGGUAACGCGUCUCCCUCCUAAGCAGAAGACUGCGGGUUCGAGAGCCGUACGGAACG [G39C U59A C60G],0.541
10,GUUCCGUUGGCGUAAUGGUAACGCGUCUCCCUCCUAAGUAGAGGACUGCGGGUUCGAGUCCCGUACGGAACG [G39U A43G],0.811
11,GUUCCGUUGGCGUAAUGGUAACGCGUCUCCCUCCUAAGUAGAAGCCUGCGGGUUCGAGUCCCGUACGGAACG [G39U A45C],0.851
12,GUUCCGUUGGCGUAAUGGUAACGCGUCUCCCUCCUAAGGCGAAGACUGCGGGUUCGAGUCCCGUACGGAACG [A40C],1
13,GUUCCGUUGGCGUAAUGGUAACGCGUCUCCCUCCUAAGGCGGAGACCGCGGGUUAGAGUCCCGUACGGAACG [A40C A42G U47C C55A],0.587
14,GUUCCGUUGGCGUAAUGGUAACGCGUCUCCCUCCUAAGGCGUCGACUACGGGUUCGAGUCCCGUACGGAACG [A40C A42U A43C G48A],0.55
15,GUUCCGUUGGCGUAAUGGUAACGCGUCUCCCUCCUAAGGCGAAGACUGCGGGUUCGGGUCGCGUACGGAACG [A40C A57G C61G],≤ 0.5
16,GUUCCGUUGGCGUAAUGGUAACGCGUCUCCCUCCUAAGGCGAAGACUGCGGGUUCGGGUCUCGUACGGAACG [A40C A57G C61U],0.573
17,GUUCCGUUGGCGUAAUGGUAACGCGUCUCCCUCCUAAGGCGAAGACUGCGGGUUCGAGUCCCGUACGGAUCG [A40C A70U],0.797
18,GUUCCGUUGGCGUAAUGGUAACGCGUCUCCCUCCUAAGGCGAAGAUUGCGGGUUCGAGUCCCGUGCGCAACG [A40C C46U A65G G68C],0.59
19,GUUCCGUUGGCGUAAUGGUAACGCGUCUCCCUCCUAAGGCGAAGACUGGGGGUUCGAGUCCCGUACGGAACG [A40C C49G],0.804

row,Variant,yeast fitness
1,GUUCCGUUGGCGUAAUGGUAACGCGUCUCCCUCCUAAGGCGAAGACUGUGGGUUCGAGUCCCGUACGGCACG [A40C C49U A69C],0.592
2,GUUCCGUUGGCGUAAUGGUAACGCGUCUCCCUCCUAAGGCGAAGACUGCGGGUUAGAGUCCCGUACGGAACG [A40C C55A],0.556
3,GUUCCGUUGGCGUAAUGGUAACGCGUCUCCCUCCUAAGGCGAAGACUGCGGGUUAGAGUCCCGUAAGGAACG [A40C C55A C66A],0.578
4,GUUCCGUUGGCGUAAUGGUAACGCGUCUCCCUCCUAAGGCGAAGACUGCGGGUUCGAGUACCGUAUGGAACG [A40C C60A C66U],≤ 0.5
5,GUUCCGUUGGCGUAAUGGUAACGCGUCUCCCUCCUAAGGCCAAGACUGAGGGUUCGAGUCCCGUACGCAACG [A40C G41C C49A G68C],≤ 0.5
6,GUUCCGUUGGCGUAAUGGUAACGCGUCUCCCUCCUAAGGCGAAGACUCCGGGUUCGAGUCCCGUACGGAACG [A40C G48C],0.684
7,GUUCCGUUGGCGUAAUGGUAACGCGUCUCCCUCCUAAGGCGAAGACUCCGGGUUCGAGUCCCGUACGGCACG [A40C G48C A69C],0.57
8,GUUCCGUUGGCGUAAUGGUAACGCGUCUCCCUCCUAAGGCGAAGACUCCGGGUUCGAGCCCCGUACGGAACG [A40C G48C U59C],≤ 0.5
9,GUUCCGUUGGCGUAAUGGUAACGCGUCUCCCUCCUAAGGCGAAGACUGCAGGUUCGAGUCCCGUACGGAACG [A40C G50A],0.619
10,GUUCCGUUGGCGUAAUGGUAACGCGUCUCCCUCCUAAGGCGAAGACUGCGAGUUCGAGUCUCGUACGGCACG [A40C G51A C61U A69C],0.618
11,GUUCCGUUGGCGUAAUGGUAACGCGUCUCCCUCCUAAGGCGAAGACUGCGGCUUCGAGUCCCGUACAGAACG [A40C G52C G67A],0.55
12,GUUCCGUUGGCGUAAUGGUAACGCGUCUCCCUCCUAAGGCGAAGACUGCGGGUUCGAAUCCCGUACGGAACG [A40C G58A],0.962
13,GUUCCGUUGGCGUAAUGGUAACGCGUCUCCCUCCUAAGGCGAAGACUGCGGGUUCGAGUCCCGUACAGAACG [A40C G67A],0.846
14,GUUCCGUUGGCGUAAUGGUAACGCGUCUCCCUCCUAAGGCGAAGACUGCGGGUUCGAGUCCCGUACGCAACG [A40C G68C],0.641
15,GUUCCGUUGGCGUAAUGGUAACGCGUCUCCCUCCUAAGGCGAAGACUGCGGGUUCGAGUCCCGUACGUAACG [A40C G68U],0.788
16,GUUCCGUUGGCGUAAUGGUAACGCGUCUCCCUCCUAAGGCGAAGACAGCGGGUUCGAGUCCCGUACGGGACG [A40C U47A A69G],0.54
17,GUUCCGUUGGCGUAAUGGUAACGCGUCUCCCUCCUAAGGCGAAGACCGCGGGUUCGAGUCCCGUACGGAACG [A40C U47C],0.904
18,GUUCCGUUGGCGUAAUGGUAACGCGUCUCCCUCCUAAGGCGAAGACUGCGGGUACGAGUCCUGUACGGAACG [A40C U54A C62U],≤ 0.5
19,GUUCCGUUGGCGUAAUGGUAACGCGUCUCCCUCCUAAGGCGAAGACUGCGGGUUCGAGUCCCGCACGGAACG [A40C U64C],0.912

# — the RNAGym collection of RNA variant scans (doi:10.1126/science.aae0568)
